Reference: ChEMBL document CHEMBL5154918, “Synthesis and Biological Characterization of a Series of 2-Sulfonamidebenzamides as Allosteric Modulators of MrgX1” (ACS Med Chem Lett, 2022)

How the values were obtained:
[1] = target: T1, Mas-related G-protein coupled receptor member X1 (Homo sapiens, UniProt Q96LB2); experiment: Positive allosteric modulator activity at human MRGPRX1 expressed in HEK293 cells assessed as maximal efficacy at 5 uM in presence of BAM8-22 by Fluo4-dye based FLIPR assay relative to control; type: cell-based
T1 sequence (Q96LB2 whole entry): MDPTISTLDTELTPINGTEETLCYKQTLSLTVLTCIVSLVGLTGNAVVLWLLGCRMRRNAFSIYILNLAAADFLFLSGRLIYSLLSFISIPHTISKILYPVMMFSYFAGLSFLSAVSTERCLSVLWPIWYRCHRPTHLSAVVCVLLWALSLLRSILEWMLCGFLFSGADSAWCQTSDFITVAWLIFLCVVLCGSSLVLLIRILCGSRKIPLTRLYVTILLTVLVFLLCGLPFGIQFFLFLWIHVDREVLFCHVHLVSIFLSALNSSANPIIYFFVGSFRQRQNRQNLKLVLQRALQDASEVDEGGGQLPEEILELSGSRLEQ

[2] = target: T1, Mas-related G-protein coupled receptor member X1; experiment: Positive allosteric modulator activity at human MRGPRX1 expressed in HEK293 cells in presence of BAM8-22 by Fluo4-dye based FLIPR assay; type: cell-based
In short: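 HEK293 cells expressing MrgX1. Compounds tested in the presence of 10 nM BAM8-22. Emax normalized to control compound ML382; mean ± SEM of n = 2 experiments.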

[3] = filed as positive allosteric modulator

Row | Emax [1] [%] | Emax [1, 3] [%] | EC50 [2] [nM] | SMILES
1 | 14.6 | – | – | O=C(Nc1cccc2c1OC(F)(F)O2)c1ccccc1NS(=O)(=O)C1CC1
2 | – | 118 | 206 | CCOc1ccc(F)cc1NC(=O)c1cc(Cl)ccc1NS(=O)(=O)CC
3 | 6.7 | – | – | CCOc1ccccc1-c1nnc(-c2ccccc2NS(=O)(=O)C2CC2)o1
4 | 7.4 | – | – | O=C(Nc1cccc2c1OCO2)c1ccccc1NS(=O)(=O)C1CC1
5 | 1.9 | – | – | CCOc1ccccc1Nc1nn(S(=O)(=O)C2CC2)c2cccnc12
6 | – | 61.5 | 1360 | O=C(Nc1ccccc1OCC1CC1)c1ccccc1NS(=O)(=O)C1CC1
7 | 0.1 | – | – | CCOc1ccccc1NC(=O)c1ncccc1NS(=O)(=O)C1CC1
8 | – | 89.9 | 369 | Cc1ccc(NS(=O)(=O)C2CC2)c(C(=O)Nc2ccccc2OCC(F)(F)F)c1
9 | – | 83.1 | 2830 | CC(C)Oc1ccccc1NC(=O)c1ccccc1NS(=O)(=O)C1CC1
10 | -10.5 | – | – | CCOc1cc(F)ccc1NC(=O)c1ccccc1NS(=O)(=O)C1CC1
11 | 29.7 | – | – | CCOc1ccccc1NC(=O)c1cc2ccccc2cc1NS(=O)(=O)C1CC1
12 | -11.7 | – | – | CCOc1ccccc1Nc1nn(S(=O)(=O)C2CC2)c2ncccc12
13 | – | 74 | 285 | CCOc1ccc(F)cc1NC(=O)c1ccccc1NS(=O)(=O)CC
14 | -25.6 | – | – | CC1(C)Oc2cccc(NC(=O)c3ccccc3NS(=O)(=O)C3CC3)c2O1
15 | – | 70.6 | – | CCOc1ccccc1NC(=O)c1ccc(NS(=O)(=O)C2CC2)cc1
16 | 3.2 | – | – | CCOc1ccccc1NC(=O)c1ccc(C)cc1NS(=O)(=O)C1CC1
17 | -15.6 | – | – | COc1ccc(NC(=O)c2ccccc2NS(=O)(=O)C2CC2)cc1
18 | – | 108 | 217 | CCOc1ccccc1NC(=O)c1cc(C)ccc1NS(=O)(=O)CC
19 | – | 58.4 | – | CCS(=O)(=O)Nc1ccc(C)cc1C(=O)Nc1ccccc1OCC(F)(F)F
20 | 24.2 | – | – | CCOC1CCCCC1NC(=O)c1ccccc1NS(=O)(=O)C1CC1 (stereo not drawn)
21 | – | 89.5 | 366 | CCS(=O)(=O)Nc1ccc(Cl)cc1C(=O)Nc1ccccc1OCC(F)(F)F

Row | Emax [1] [%] | Emax [1, 3] [%] | EC50 [2] [nM] | SMILES
22 | -44.4 | – | – | CCOc1ccccc1NC(=O)c1cccc(NS(=O)(=O)C2CC2)c1
23 | 29.1 | – | – | O=C(Nc1ccccc1OCC(F)(F)F)c1ccc(F)cc1NS(=O)(=O)C1CC1
24 | – | 59.8 | – | O=C(Nc1ccccc1OCC(F)(F)F)c1cc(F)ccc1NS(=O)(=O)C1CC1
25 | – | 89.2 | 407 | CCOc1ccccc1NC(=O)c1cc(Cl)ccc1NS(=O)(=O)CC
26 | 12.7 | – | – | CCOc1ccccc1CNC(=O)c1ccccc1NS(=O)(=O)C1CC1
27 | -5.7 | – | – | CCOc1ccccc1Nc1nn(S(=O)(=O)C2CC2)c2ccccc12
28 | 2.1 | – | – | O=C(Nc1ccc2c(c1)OCCO2)c1ccccc1NS(=O)(=O)C1CC1
29 | 12.1 | – | – | CCOc1ccccc1NC(=O)c1ccncc1NS(=O)(=O)C1CC1
30 | – | 73.2 | 1090 | CCOc1ccc(NC(=O)c2ccccc2NS(=O)(=O)C2CC2)c(OCC)c1
31 | 7.5 | – | – | CCOc1ccccc1-c1nnc(-c2ccccc2NS(=O)(=O)C2CC2)[nH]1
32 | – | 80.1 | 3140 | O=C(Nc1ccccc1OC1CCCC1)c1ccccc1NS(=O)(=O)C1CC1
33 | 8.9 | – | – | CCOc1ccccc1NC(=O)c1ccc2ccccc2c1NS(=O)(=O)C1CC1
34 | – | 103 | 915 | O=C(Nc1ccccc1OCC(F)(F)F)c1cc(Cl)ccc1NS(=O)(=O)C1CC1
35 | 20.7 | – | – | COCCOc1ccccc1NC(=O)c1ccccc1NS(=O)(=O)C1CC1
36 | -11.9 | – | – | COc1ccccc1N(C)C(=O)c1ccccc1NS(=O)(=O)C1CC1
37 | 2.7 | – | – | O=C(c1ccccc1NS(=O)(=O)C1CC1)N1CCOc2ccccc21
38 | 36.1 | – | – | CCOc1ccccc1NC(=O)c1ccc(Cl)cc1NS(=O)(=O)C1CC1
39 | 6.8 | – | – | O=C(c1ccccc1NS(=O)(=O)C1CC1)N1CCCc2ccccc21
40 | 1.6 | – | – | CCOc1cccnc1NC(=O)c1ccccc1NS(=O)(=O)C1CC1
41 | 23.8 | – | – | CCOc1cccc2nc(-c3ccccc3NS(=O)(=O)C3CC3)[nH]c12
42 | 27 | – | – | O=C(Nc1cccc2c1OCCC2)c1ccccc1NS(=O)(=O)C1CC1
